Series [1] concerns the target T1, ATP-dependent translocase ABCB1 (Homo sapiens, UniProt P08183). As to the kind of experiment: Modulation of ABCB1 (unknown origin) expressed in mouse L5178Y-MDR cells assessed as multidrug resistance reversing activity by measuring fluorescence activity ratio at 20 uM by rhodamine-123 accumulation based flow cytometry (reference value: 1.1 No unit). Type of series: cell-based.

For series [2], the target named is T1, ATP-dependent translocase ABCB1. As to the kind of experiment: Modulation of ABCB1 (unknown origin) expressed in mouse L5178Y-MDR cells assessed as multidrug resistance reversing activity by measuring fluorescence activity ratio at 0.2 uM by rhodamine-123 accumulation based flow cytometry (reference value: 1.1 No unit). Type of series: cell-based.
Series [3] has the same target. The series can be described thus: Modulation of ABCB1 (unknown origin) expressed in mouse L5178Y-MDR cells assessed as multidrug resistance reversing activity by measuring fluorescence activity ratio at 2 uM by rhodamine-123 accumulation based flow cytometry (reference value: 1.1 No unit). Type of series: cell-based.
Series [4] can be described thus: Antiproliferative activity against mouse L5178Y cells by MTT assay. To be noted: read-out: ID50 (the source's name). Type of series: cell-based. The method, boiled down: (§1)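 MTT assay on parental L5178 mouse T-lymphoma cells and a subline transfected with pHa MDR1/A retrovirus (human ABCB1) and selected with colchicine. Cells were exposed to increasing concentrations from 0.26 to 133 μM. Other handling followed earlier reports.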

Series [5] in a line: Antiproliferative activity against mouse L5178Y cells transfected with ABCB1 by MTT assay. To be noted: read-out: ID50 (the source's name). Type of series: ADME, cell-based. In a few lines:
as §1

The structures appear in SMILES notation.

T1 sequence (P08183 whole entry): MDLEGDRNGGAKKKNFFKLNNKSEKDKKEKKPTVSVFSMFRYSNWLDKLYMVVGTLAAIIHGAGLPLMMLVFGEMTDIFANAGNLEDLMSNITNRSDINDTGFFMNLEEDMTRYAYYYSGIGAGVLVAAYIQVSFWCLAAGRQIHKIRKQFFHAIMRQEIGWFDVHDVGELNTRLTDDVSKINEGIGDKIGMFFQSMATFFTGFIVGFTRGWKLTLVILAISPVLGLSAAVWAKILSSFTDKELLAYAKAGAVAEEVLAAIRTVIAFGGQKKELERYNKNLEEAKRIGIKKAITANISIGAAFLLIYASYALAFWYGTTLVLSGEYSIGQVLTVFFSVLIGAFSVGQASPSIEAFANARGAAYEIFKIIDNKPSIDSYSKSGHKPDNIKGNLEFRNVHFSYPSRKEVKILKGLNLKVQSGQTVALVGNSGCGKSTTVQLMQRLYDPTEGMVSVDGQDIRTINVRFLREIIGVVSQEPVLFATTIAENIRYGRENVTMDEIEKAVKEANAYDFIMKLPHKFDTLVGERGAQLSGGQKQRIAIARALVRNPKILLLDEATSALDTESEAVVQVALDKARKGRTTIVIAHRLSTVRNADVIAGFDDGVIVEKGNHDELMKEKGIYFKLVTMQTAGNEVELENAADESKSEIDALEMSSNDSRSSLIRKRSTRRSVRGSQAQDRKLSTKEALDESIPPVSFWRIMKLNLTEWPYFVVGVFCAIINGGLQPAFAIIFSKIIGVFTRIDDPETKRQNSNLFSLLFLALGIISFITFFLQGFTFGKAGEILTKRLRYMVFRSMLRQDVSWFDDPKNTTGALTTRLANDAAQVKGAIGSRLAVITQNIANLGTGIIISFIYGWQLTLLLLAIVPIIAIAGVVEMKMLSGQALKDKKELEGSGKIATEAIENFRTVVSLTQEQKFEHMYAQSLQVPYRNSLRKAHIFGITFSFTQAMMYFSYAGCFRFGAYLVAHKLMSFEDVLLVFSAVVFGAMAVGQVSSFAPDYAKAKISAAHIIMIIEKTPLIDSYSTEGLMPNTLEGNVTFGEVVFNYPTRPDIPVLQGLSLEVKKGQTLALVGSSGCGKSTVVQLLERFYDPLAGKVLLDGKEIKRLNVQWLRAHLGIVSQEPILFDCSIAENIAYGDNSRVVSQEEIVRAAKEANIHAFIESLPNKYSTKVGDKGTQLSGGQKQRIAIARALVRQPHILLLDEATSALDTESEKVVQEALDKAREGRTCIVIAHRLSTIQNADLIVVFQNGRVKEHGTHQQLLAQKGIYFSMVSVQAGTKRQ

Regarding `CC(C)=CC(=O)C[C@@H](C)[C@H]1CC[C@@]2(C)[C@@H]3C(=O)[C@@H]4C(C)(C)[C@@]45C(=O)CC[C@H]5[C@]3(C)CC[C@]12C`, the figures for the Ratio in series [1], in series [2] and in series [3] were 105.5, 5.9 and 76.7, respectively. Moreover, the GI50 in series [4] and in series [5] was over 100 µM in each case.

With `CC(=O)C[C@@H](C)[C@H]1CC[C@@]2(C)[C@@H]3C(=O)[C@@H]4C(C)(C)[C@@]45C(=O)CC[C@H]5[C@]3(C)CC[C@]12C`, the figures for the Ratio in series [1], in series [2] and in series [3] were 87.5, 1.4 and 14.2, respectively. The results for the GI50 in series [4] and in series [5] were 72.2 µM and 68.3 µM, respectively.

As for `C=C(C)/C=C/C[C@@H](C)[C@H]1CC[C@@]2(C)[C@@H]3C(=O)[C@@H]4C(C)(C)[C@@]45C(=O)CC[C@H]5[C@]3(C)CC[C@]12C`, the Ratio in series [1] is given as 117.7; in series [2], 3.1; in series [3] it was 62.2. The GI50 in series [4] amounted to 20.7 µM; in series [5], 37.6 µM.

Source of the values: ChEMBL document CHEMBL4387787, “Cucurbalsaminones A-C, Rearranged Triterpenoids with a 5/6/3/6/5-Fused Pentacyclic Carbon Skeleton from Momordica balsamina, as Multidrug Resistance Reversers” (J Nat Prod, 2019).
